Calls of active or inactive are those of the source. No cut-off for these calls is given here.
What was measured:
[1] = organism: Canis familiaris; test: Compound was evaluated for the stimulation of canine renal artery; Inactive; assay type: functional, organism-based; conditions: Canis lupus familiaris
[2] = organism: Rattus norvegicus; test: Compound was evaluated for the stimulation of rat retinal adenylate cyclase at 10.0 uM dose; assay type: functional
How it was run: (§1)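 Retinal homogenate, […], incubated 20 min at 30 °C. Stopped with SDS/ATP/cAMP plus [3H]cAMP recovery tracer and 2 min at 85 °C. [32P]cAMP isolated by Salomon column chromatography.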

[3] = organism: Rattus norvegicus; test: Compound was evaluated for the stimulation of rat retinal adenylate cyclase at 100.0 uM dose; assay type: functional; how it was run: as §1
[4] = organism: Rattus norvegicus; test: Compound was evaluated for the stimulation of rat retinal adenylate cyclase at 1.0 uM dose; assay type: functional; how it was run: as §1
[5] = organism: Rattus norvegicus; test: Compound was evaluated for the stimulation of rat retinal adenylate cyclase by effect of its alkyl length at 1.0 uM dose; assay type: functional; how it was run: as §1
[6] = organism: Rattus norvegicus; test: Compound was evaluated for the stimulation of rat retinal adenylate cyclase by effect of its alkyl length at 10.0 uM dose; assay type: functional; how it was run: as §1
[7] = organism: Rattus norvegicus; test: Compound was evaluated for the stimulation of rat retinal adenylate cyclase by effect of its alkyl length at 100.0 uM dose; assay type: functional; how it was run: as §1
[8] = organism: Rattus norvegicus; test: Compound was evaluated for the stimulation of rat retinal adenylate cyclase by effect of its alkyl length at 0.1 uM dose; assay type: functional; how it was run: as §1
[9] = organism: Rattus norvegicus; test: Compound was evaluated for the stimulation of rat retinal adenylate cyclase at 0.1 uM dose; assay type: functional; how it was run: as §1

Structure (SMILES) | Activity [1] | Stimulation [2] [%] | Stimulation [3] [%] | Stimulation [4] [%] | Stimulation [5] [%] | Stimulation [6] [%] | Stimulation [7] [%] | Stimulation [8] [%] | Stimulation [9] [%]
Oc1cccc(C2CNCc3ccccc32)c1 (stereo not given) | inactive | 47 | 81 | 21 | – | – | – | – | –
Oc1ccc(C2CNCc3ccccc32)cc1O (stereo not given) | – | 152.7 | 198.8 | 89.6 | 87.7 | 188 | 288.8 | 11.5 | 23.6
Oc1ccc(C2CNCc3sccc32)cc1O (stereo not given) | – | 188.6 | 207 | 160.2 | – | – | – | – | 70.4
CN1Cc2ccccc2C(c2ccc(O)c(O)c2)C1 (stereo not given) | – | – | – | – | 46.5 | 122.6 | 144.9 | -1.7 | –
CCCN1Cc2ccccc2C(c2ccc(O)c(O)c2)C1 (stereo not given) | – | – | – | – | -7.7 | 11.8 | 46.4 | – | –
CCN1Cc2ccccc2C(c2ccc(O)c(O)c2)C1 (stereo not given) | – | – | – | – | -1 | 42.7 | 94.1 | -8.8 | –
NCCc1ccc(O)c(O)c1 [DOPAMINE] | – | 209.8 | 295.3 | 116.2 | – | – | – | – | 25.7
Oc1ccc(C2CNCCc3c2cc(O)c(O)c3Cl)cc1 (stereo not given) [FENOLDOPAM] | – | 201.4 | 246 | 176 | – | – | – | – | 165.1

From ChEMBL document CHEMBL1123933, “Specific dopamine D-1 and DA1 properties of 4-(mono- and -dihydroxyphenyl)-1,2,3,4-tetrahydroisoquinoline and its tetrahydrothieno[2,3-c]pyridine analogue” (1987)
